Tests used:
Trypanosoma cruzi [1] = assay: Antitrypanosomal activity against Trypanosoma cruzi Tulahuen 2 epimastigotes assessed as growth inhibition after 5 days; assay type: functional, organism-based; settings: Trypanosoma cruzi, Tulahuen 2, 120 h
How it was run: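 Epimastigotes were grown axenically at 28 °C in BHI-tryptose with 5% FBS and seeded from a 5–7 day culture at 1 × 10⁶ cells/mL. Drug from a DMSO stock was added (final DMSO ≤0.4%; the control contained 0.4% DMSO). Duplicates were run. A600 was read at day 5, and % inhibition was calculated relative to day-0 and control readings. IC50 = concentration that halves the absorbance ratio.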

Trypanosoma cruzi [2] = assay: Antitrypanosomal activity against Trypanosoma cruzi Sylvio X-10 amastigotes infected in African green monkey Vero cells assessed as eradication of amastigotes after 5 days by Giemsa staining-based assay; assay type: functional, organism-based; settings: Sylvio X-10, Vero, 120 h
How it was run: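 VERO cells in RPMI 1640 with 10% hiFCS were allowed to adhere for 24 h at 37 °C in 5% CO₂, then infected with tissue-derived trypomastigotes at 10:1. Free parasites were washed off after 24 h, and cultures were treated at five compound doses (text gives 72 h / 5 days). Cultures were methanol-fixed and Giemsa-stained, and infected cells were counted among 300. Quadruplicates were run in three independent experiments. IC50/IC90 were obtained by sigmoidal regression.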

[3] = Selectivity index, ratio of IC50 for African green monkey Vero cells to IC50 for Trypanosoma cruzi Sylvio X-10 amastigotes; assay type: toxicity, cell-based; settings: read-out: Ratio IC50
How it was run: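 VERO cytotoxicity: cells exposed 48 h at 37 °C, 5% CO2 to serial dilutions from a maximum of 2000 μM (DMSO stocks; DMSO <0.1% control); growth inhibition read by MTT at 570 nm. Amastigote IC50: Sylvio X-10-infected VERO cells, five doses, infected cells counted among 300 (Giemsa), quadruplicate, three experiments, sigmoidal fit. SI = IC50 VERO / IC50 amastigote.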

Salmonella typhimurium [4] = assay: Mutagenic activity in Salmonella typhimurium TA98 at 5 to 400 ug/plate by Ames test; assay type: toxicity, organism-based; settings: salmonella enterica subsp. enterica serovar typhimurium
How it was run: (§1)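 Ames plate-incorporation assay with S. typhimurium TA98 in Vogel-Bonner E minimal glucose agar. Toxicity toward the bacteria was checked first. DMSO solutions were run in triplicate at five consecutive third-dilutions, starting at the highest non-toxic dose. Positive controls were 4-nitro-o-phenylenediamine (20.0 μg/plate) and 2-aminofluorene (10.0 μg/plate); DMSO was the negative control. Revertants were counted manually. A compound was called mutagenic when revertants were at least twice the negative control at two or more consecutive doses.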

Salmonella typhimurium [5] = assay: Mutagenic activity in Salmonella typhimurium TA98 at 5 to 400 ug/plate by Ames test in presence of mouse liver S9 fraction; assay type: toxicity, organism-based; settings: salmonella enterica subsp. enterica serovar typhimurium; how it was run: as §1
Salmonella typhimurium [6] = assay: Mutagenic activity in Salmonella typhimurium TA100 at 0.003 to 0.2 ug/plate by Ames test; assay type: toxicity, organism-based; settings: salmonella enterica subsp. enterica serovar typhimurium
How it was run: (§2)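 Direct plate incubation on minimal glucose agar (Vogel-Bonner E). Compound toxicity to the bacteria was checked first. DMSO solutions were tested at five consecutive 3-fold dilutions, starting from the highest non-toxic dose, in triplicate, without metabolic activation. DMSO served as negative control. Revertants were counted manually; mutagenic = revertants at least double the negative control at two or more consecutive doses.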

Salmonella typhimurium [7] = assay: Mutagenic activity in Salmonella typhimurium TA102 at 3.09 to 250 ug/plate by Ames test in presence of mouse liver S9 fraction; assay type: toxicity, organism-based; settings: salmonella enterica subsp. enterica serovar typhimurium
How it was run: (§3)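 Plate-incorporation Ames test on minimal glucose agar with 500 μL Aroclor-treated mouse liver S9 added. DMSO solutions were tested at five consecutive 3-fold dilutions from the highest non-toxic dose, in triplicate, with a DMSO negative control. Revertants were counted manually; a compound was scored mutagenic when revertants were at least twice the negative control for two or more consecutive doses.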

Salmonella typhimurium [8] = assay: Mutagenic activity in Salmonella typhimurium TA1535 at 3.09 to 250 ug/plate by Ames test; assay type: toxicity, organism-based; settings: salmonella enterica subsp. enterica serovar typhimurium; how it was run: as §2
Salmonella typhimurium [9] = assay: Mutagenic activity in Salmonella typhimurium TA1535 at 3.09 to 250 ug/plate by Ames test in presence of mouse liver S9 fraction; assay type: toxicity, organism-based; settings: salmonella enterica subsp. enterica serovar typhimurium; how it was run: as §3
Salmonella typhimurium [10] = assay: Mutagenic activity in Salmonella typhimurium TA1537 at 3.09 to 250 ug/plate by Ames test; assay type: toxicity, organism-based; settings: salmonella enterica subsp. enterica serovar typhimurium; how it was run: as §2
Salmonella typhimurium [11] = assay: Mutagenic activity in Salmonella typhimurium TA1537 at 3.09 to 250 ug/plate by Ames test in presence of mouse liver S9 fraction; assay type: toxicity, organism-based; settings: salmonella enterica subsp. enterica serovar typhimurium; how it was run: as §3
[12] = Stability of the compound in aqueous solution assessed as compound remaining at 1 mM at 37 degC after 1 hr by TLC analysis in presence of rat liver cytosolic fraction; assay type: ADME; settings: cytosol, 1000 µM
How it was run: (§4)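 Rat liver cytosolic (100 000g supernatant) and microsomal (100 000g pellet, washed and resuspended in Tris·HCl) fractions, fresh or stored at −80 °C; protein measured by BCA. Compound incubated with the fraction 1 h at 37 °C and analysed by TLC of extracts.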

[13] = Stability of the compound in aqueous solution assessed as compound remaining at 1 mM at 37 degC after 1 hr by TLC analysis in presence of rat liver microsomal fraction; settings: microsomes, 1000 µM; how it was run: as §4
Mus musculus = assay: Toxicity in BALB/c mouse assessed as mortality at 100 mg/kg/day, po for 14 days; assay type: organism-based; set-up: route oral; settings: in vivo, 336 h
How it was run: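 Uninfected female BALB/c mice (n = 2/group) received intragastric gavage daily for 14 days in saline/Tween 80 (4:1). They were weighed and monitored daily, then sacrificed for macroscopic necropsy of organs.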

Trypanosoma cruzi [14] = assay: Antitrypanosomal activity against Trypanosoma cruzi CL Brener infected in BALB/c mouse assessed as peak of maximum parasitemia at 214 umol/kg/day, po for 14 days administered in cholesterol/surfactant/phosphate buffer measured up to 60 days relative to control; assay type: functional
How it was run: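 Male BALB/c mice (30 days old, 25–30 g, SPF) were infected i.p. with 10³ blood trypomastigotes, n = 7/group. Daily oral gavage in a microemulsion (cholesterol oil phase, phosphatidylcholine/sodium oleate/polyoxyl-40 hydrogenated castor oil surfactant, phosphate buffer pH 7.4) ran for 14 days from day 6; vehicle controls were included. Parasitemia was read weekly in tail-vein blood by hemocytometer for 60 days, with survival recorded.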

Trypanosoma cruzi [15] = assay: Antitrypanosomal activity against Trypanosoma cruzi CL Brener infected in BALB/c mouse assessed as mouse survival at 107 umol/kg/day, po for 14 days administered in saline and tween 80 measured up to 60 days relative to control; assay type: functional
How it was run: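 Male BALB/c mice (30 days old, 25–30 g, SPF) infected i.p.; daily intragastric gavage for 14 days, starting day 6 postinfection, in saline/Tween 80 (4:1 v/v); n = 8/group; vehicle-only control. Parasitemia counted by hemocytometer in tail-vein blood; survival followed to 65 days postinfection.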

Trypanosoma cruzi [16] = assay: Antitrypanosomal activity against Trypanosoma cruzi CL Brener infected in BALB/c mouse assessed as mouse survival at 107 umol/kg/day, po for 14 days administered in cholesterol/surfactant/phosphate buffer measured up to 60 days relative to control; assay type: functional
How it was run: (§5)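 Infected male BALB/c mice (30 days old, 25–30 g) were gavaged daily from day 6 postinfection for 14 days. Vehicle was a microemulsion of 10% cholesterol, 10% surfactant (soya phosphatidylcholine/sodium oleate/polyoxyl-40 hydrogenated castor oil) and 80% phosphate buffer pH 7.4. n = 7/group, with vehicle controls. Tail-vein parasitemia was taken weekly for 60 days and mortality recorded.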

Trypanosoma cruzi [17] = assay: Antitrypanosomal activity against Trypanosoma cruzi CL Brener infected in BALB/c mouse assessed as mouse survival at 214 umol/kg/day, po for 14 days administered in cholesterol/surfactant/phosphate buffer measured up to 60 days relative to control; assay type: functional; how it was run: as §5

Br.C=CCn1c(-c2ccc(Cl)cc2)cs\c1=N/N=C/C=C/c1ccco1.O
IC50 (Trypanosoma cruzi [1]): 1.3 µM | IC50 (Trypanosoma cruzi [2]): < 0.25 µM | selectivity ratio [3]: > 1000 | Activity (Salmonella typhimurium [4]): Non-toxic | Activity (Salmonella typhimurium [5]): Non-toxic | Activity (Salmonella typhimurium [6]): Non-toxic | Activity (Salmonella typhimurium [7]): Non-toxic | Activity (Salmonella typhimurium [8]): Non-toxic | Activity (Salmonella typhimurium [9]): Non-toxic | Activity (Salmonella typhimurium [10]): Non-toxic | Activity (Salmonella typhimurium [11]): Non-toxic | Stability [12]: Stable | Stability [13]: Stable | Activity (Mus musculus): Non-toxic | Time (Trypanosoma cruzi [14]): 35 days | survival at 107 µmol/kg (Trypanosoma cruzi [15]): 75% | survival at 107 µmol/kg (Trypanosoma cruzi [16]): 100% | survival at 214 µmol/kg (Trypanosoma cruzi [17]): 100%

From ChEMBL document CHEMBL3259808, “Optimization of antitrypanosomatid agents: identification of nonmutagenic drug candidates with in vivo activity” (J Med Chem, 2014)
